The target of assay [1] is DNA (cytosine-5)-methyltransferase 1 (Homo sapiens) (UniProt P26358). Kind of assay: Inhibition of DNMT1 (unknown origin) using ds-DNA peptide in presence of SAM. Put shortly: (§1)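 Radiometric methyltransferase panel in which 3H-SAM, at or below each enzyme's Km, methylates biotinylated peptide substrates. They were quenched with 7.5 M guanidine-HCl, diluted, captured on streptavidin flash plates for 1 h, and counted by scintillation.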

For assay [2], the target named is Prostaglandin E2 receptor EP4 subtype (Homo sapiens) (UniProt P35408). Put plainly: Inhibition of human EP4 receptor at 1 uM relative to control.
Chain of Prostaglandin E2 receptor EP4 subtype (Homo sapiens) (P35408 whole entry): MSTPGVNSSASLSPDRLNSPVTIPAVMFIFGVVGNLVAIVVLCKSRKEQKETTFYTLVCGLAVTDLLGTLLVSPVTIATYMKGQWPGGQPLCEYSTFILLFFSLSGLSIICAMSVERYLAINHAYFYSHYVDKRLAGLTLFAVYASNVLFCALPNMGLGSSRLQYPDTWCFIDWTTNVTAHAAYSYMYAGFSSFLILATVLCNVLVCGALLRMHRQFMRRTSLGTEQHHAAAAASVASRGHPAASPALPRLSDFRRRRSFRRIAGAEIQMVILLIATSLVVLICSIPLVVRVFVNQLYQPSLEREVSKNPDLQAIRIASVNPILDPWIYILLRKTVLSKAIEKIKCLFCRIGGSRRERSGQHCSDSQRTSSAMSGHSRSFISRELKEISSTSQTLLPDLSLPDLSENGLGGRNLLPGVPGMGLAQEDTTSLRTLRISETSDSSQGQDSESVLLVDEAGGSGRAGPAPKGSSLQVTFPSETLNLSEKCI
Assay [3] concerns the target Histone-lysine N-methyltransferase EHMT1 (Homo sapiens) (UniProt Q9H9B1). Kind of assay: Inhibition of EHMT1 (unknown origin) using H3 1-25 peptide in presence of SAM. An outline of the steps: as §1
The subject of assay [4] is Cord blood cell. Kind of assay: Cytotoxicity against human Cord blood cell habouring TLS-ERG fusion protein assessed as reduction in cell viability at 1 to 5 uM incubated for 14 days by resazurin dye based […] assay. Type of assay: functional. The conditions noted are these: dose 1-5 µM, time 14.0 day. An outline of the steps: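 Transformed human cord blood cells were cultured with DMSO or inhibitor at 1 and 5 μM for 14 days. Resazurin (0.1 mg ml−1) was added for 4 h and resorufin fluorescence was read. Data are from at least two independent experiments, each with three repeats, shown as s.e. of the mean.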
In general terms: Alamar Blue is a resazurin reagent that responds to reducing activity.

The target in assay [5] is Alpha-1B adrenergic receptor (Rattus norvegicus) (UniProt P15823). Kind of assay: Inhibition of rat Adrenergic alpha 1B receptor at 1 uM relative to control.
The nature of assay [6]: cells. The following applies: Homo sapiens, MCF-10A.
Assay [7] concerns the target Beta-1 adrenergic receptor (Homo sapiens) (UniProt P08588). Put plainly: Inhibition of human Adrenergic beta1 receptor at 1 uM relative to control.
Assay [8] has as its target D(2) dopamine receptor (Homo sapiens) (UniProt P14416). Kind of assay: Inhibition of human dopamine D2s receptor at 1 uM relative to control.
Assay [9] addresses Sigma non-opioid intracellular receptor 1 (Homo sapiens) (UniProt Q99720). Kind of assay: Inhibition of human sigma 1 receptor at 1 uM relative to control.
Assay [10] deals with T1, Histone-lysine N-methyltransferase, H3 lysine-79 specific (Homo sapiens, UniProt Q8TEK3). Kind of assay: Binding affinity to recombinant N-terminal DOT1L (1 to 420 residues) (unknown origin) expressed in Escherichia coli (DE3) assessed as dissociation constant by SPR analysis.
T1 sequence (Q8TEK3 whole entry, the tested form may be a part): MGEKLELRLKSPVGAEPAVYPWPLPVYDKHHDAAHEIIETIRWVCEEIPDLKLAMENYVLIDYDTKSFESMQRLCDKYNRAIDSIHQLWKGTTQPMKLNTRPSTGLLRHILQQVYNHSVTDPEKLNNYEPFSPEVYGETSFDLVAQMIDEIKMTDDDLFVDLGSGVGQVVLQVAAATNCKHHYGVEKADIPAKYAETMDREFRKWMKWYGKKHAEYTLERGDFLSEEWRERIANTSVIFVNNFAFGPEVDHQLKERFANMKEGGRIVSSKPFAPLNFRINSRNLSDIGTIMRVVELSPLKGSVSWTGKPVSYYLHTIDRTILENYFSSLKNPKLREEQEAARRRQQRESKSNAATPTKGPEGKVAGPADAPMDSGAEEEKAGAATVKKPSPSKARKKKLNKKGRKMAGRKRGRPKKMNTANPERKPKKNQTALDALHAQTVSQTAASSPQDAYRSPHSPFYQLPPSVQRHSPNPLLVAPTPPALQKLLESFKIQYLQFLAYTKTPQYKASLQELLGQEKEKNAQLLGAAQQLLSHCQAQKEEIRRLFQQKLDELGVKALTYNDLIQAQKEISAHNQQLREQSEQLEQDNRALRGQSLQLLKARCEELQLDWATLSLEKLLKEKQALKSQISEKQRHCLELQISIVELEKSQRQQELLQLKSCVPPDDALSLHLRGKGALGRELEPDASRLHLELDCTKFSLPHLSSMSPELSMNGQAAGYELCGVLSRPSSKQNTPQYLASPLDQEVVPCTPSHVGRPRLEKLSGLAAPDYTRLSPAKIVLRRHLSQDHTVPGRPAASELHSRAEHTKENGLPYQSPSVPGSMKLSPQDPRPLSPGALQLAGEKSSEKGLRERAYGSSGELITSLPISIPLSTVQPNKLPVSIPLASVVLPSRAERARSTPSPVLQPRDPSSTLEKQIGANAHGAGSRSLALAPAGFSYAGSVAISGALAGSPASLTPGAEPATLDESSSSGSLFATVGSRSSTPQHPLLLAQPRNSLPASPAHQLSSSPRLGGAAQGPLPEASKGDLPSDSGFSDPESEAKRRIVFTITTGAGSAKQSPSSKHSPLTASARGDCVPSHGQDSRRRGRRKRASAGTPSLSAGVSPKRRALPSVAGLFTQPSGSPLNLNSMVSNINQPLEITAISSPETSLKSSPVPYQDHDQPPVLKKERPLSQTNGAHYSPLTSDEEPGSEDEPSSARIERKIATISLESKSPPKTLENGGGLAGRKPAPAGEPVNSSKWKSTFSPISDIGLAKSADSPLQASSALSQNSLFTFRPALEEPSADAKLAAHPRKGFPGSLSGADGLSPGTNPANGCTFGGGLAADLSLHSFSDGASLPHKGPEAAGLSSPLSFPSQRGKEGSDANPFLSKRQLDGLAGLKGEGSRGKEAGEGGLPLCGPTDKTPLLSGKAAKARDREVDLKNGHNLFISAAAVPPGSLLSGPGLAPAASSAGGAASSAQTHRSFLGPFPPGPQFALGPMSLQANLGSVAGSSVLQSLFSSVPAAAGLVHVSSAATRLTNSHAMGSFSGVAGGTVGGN
For assay [11], the target named is T1, Histone-lysine N-methyltransferase, H3 lysine-79 specific. Kind of assay: Binding affinity to recombinant N-terminal DOT1L (1 to 420 residues) (unknown origin) expressed in Escherichia coli (DE3) assessed as dissociation constant by surface plasmon resonance assay. In general terms: In SPR one partner is held on a chip, and binding of the other changes the refractive index at the surface.

Assay [12] concerns the target Histone-lysine N-methyltransferase SETDB1 (Homo sapiens) (UniProt Q15047). Put plainly: Inhibition of SETDB1 (unknown origin) using H3 1-25 peptide in presence of SAM. An outline of the steps: as §1
The species named for assay [13] is Rattus norvegicus. Kind of assay: Inhibition of rat central GABAA receptor at 1 uM by flunitrazepam radioligand binding assay relative to control.
In assay [14] the target is Histone-lysine N-methyltransferase KMT5B (Homo sapiens) (UniProt Q4FZB7). Kind of assay: Inhibition of […] (unknown origin) using H4 K20Me1 peptide in presence of SAM. Put shortly:
as §1

In assay [15] the target is Cannabinoid receptor 1 (Homo sapiens) (UniProt P21554). Put plainly: Inhibition of human CB1R at 1 uM relative to control.
For assay [16], the target named is Adenosine receptor A1 (Homo sapiens) (UniProt P30542). Kind of assay: Inhibition of human Adenosine A1 receptor at 1 uM relative to control.

The source made the active and inactive calls. The calls are words filed in the database; no cut-off is given here.

Chain of DNA (cytosine-5)-methyltransferase 1 (Homo sapiens) (P26358 whole entry): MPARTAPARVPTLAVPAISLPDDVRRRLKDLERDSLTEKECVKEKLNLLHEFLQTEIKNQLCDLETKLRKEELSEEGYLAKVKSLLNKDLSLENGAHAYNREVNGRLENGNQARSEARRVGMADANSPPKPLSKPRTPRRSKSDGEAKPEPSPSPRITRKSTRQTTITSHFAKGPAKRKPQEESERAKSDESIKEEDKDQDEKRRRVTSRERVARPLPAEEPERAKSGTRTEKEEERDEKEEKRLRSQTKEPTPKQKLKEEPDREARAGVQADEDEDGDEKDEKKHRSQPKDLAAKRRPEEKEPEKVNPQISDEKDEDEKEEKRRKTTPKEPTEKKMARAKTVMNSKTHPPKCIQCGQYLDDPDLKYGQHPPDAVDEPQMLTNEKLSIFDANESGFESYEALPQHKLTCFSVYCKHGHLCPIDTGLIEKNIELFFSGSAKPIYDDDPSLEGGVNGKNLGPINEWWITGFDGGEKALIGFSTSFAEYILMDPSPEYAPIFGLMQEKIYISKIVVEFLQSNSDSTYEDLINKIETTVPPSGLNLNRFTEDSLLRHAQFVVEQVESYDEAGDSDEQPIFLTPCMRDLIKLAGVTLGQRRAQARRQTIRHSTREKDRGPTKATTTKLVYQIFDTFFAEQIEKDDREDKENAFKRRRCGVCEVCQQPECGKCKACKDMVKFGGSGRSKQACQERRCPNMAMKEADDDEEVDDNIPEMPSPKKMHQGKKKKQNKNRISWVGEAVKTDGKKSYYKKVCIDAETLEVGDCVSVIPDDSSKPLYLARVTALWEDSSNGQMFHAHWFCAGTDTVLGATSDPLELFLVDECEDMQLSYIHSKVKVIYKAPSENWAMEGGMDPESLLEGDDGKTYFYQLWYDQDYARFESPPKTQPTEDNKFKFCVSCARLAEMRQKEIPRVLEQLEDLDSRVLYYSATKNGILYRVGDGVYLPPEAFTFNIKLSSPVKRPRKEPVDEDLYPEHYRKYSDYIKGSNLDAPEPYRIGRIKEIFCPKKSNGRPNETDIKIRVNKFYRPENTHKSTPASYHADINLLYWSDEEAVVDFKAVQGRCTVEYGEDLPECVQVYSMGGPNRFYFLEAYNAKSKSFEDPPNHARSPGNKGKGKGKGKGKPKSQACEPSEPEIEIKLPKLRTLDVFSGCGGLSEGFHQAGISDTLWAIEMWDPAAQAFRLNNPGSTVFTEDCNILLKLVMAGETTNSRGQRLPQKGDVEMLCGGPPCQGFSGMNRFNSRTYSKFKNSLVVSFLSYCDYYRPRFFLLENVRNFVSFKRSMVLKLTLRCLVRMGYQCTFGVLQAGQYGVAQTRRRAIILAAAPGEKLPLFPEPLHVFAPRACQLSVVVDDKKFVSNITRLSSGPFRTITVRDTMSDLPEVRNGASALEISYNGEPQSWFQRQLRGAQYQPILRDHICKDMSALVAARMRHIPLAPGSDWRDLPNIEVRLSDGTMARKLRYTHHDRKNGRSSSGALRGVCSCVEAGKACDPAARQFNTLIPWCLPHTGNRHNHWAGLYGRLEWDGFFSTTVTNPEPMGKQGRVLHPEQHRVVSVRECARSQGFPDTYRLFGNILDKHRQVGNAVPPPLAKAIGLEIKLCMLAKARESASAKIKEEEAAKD
Chain of D(2) dopamine receptor (Homo sapiens) (P14416 whole entry): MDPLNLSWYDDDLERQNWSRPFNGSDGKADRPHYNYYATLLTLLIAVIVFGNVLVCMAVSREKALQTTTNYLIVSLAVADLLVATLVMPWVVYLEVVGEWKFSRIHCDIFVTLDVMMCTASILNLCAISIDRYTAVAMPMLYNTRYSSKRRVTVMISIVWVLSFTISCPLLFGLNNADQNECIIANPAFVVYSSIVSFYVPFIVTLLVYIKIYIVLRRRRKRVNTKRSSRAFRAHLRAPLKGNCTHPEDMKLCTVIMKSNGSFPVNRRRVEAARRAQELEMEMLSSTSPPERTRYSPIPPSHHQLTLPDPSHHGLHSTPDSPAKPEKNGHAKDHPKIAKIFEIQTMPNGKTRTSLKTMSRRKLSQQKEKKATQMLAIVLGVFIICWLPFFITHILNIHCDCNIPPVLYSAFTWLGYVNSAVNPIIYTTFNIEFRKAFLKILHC
Chain of Histone-lysine N-methyltransferase KMT5B (Homo sapiens) (Q4FZB7 whole entry, looked up): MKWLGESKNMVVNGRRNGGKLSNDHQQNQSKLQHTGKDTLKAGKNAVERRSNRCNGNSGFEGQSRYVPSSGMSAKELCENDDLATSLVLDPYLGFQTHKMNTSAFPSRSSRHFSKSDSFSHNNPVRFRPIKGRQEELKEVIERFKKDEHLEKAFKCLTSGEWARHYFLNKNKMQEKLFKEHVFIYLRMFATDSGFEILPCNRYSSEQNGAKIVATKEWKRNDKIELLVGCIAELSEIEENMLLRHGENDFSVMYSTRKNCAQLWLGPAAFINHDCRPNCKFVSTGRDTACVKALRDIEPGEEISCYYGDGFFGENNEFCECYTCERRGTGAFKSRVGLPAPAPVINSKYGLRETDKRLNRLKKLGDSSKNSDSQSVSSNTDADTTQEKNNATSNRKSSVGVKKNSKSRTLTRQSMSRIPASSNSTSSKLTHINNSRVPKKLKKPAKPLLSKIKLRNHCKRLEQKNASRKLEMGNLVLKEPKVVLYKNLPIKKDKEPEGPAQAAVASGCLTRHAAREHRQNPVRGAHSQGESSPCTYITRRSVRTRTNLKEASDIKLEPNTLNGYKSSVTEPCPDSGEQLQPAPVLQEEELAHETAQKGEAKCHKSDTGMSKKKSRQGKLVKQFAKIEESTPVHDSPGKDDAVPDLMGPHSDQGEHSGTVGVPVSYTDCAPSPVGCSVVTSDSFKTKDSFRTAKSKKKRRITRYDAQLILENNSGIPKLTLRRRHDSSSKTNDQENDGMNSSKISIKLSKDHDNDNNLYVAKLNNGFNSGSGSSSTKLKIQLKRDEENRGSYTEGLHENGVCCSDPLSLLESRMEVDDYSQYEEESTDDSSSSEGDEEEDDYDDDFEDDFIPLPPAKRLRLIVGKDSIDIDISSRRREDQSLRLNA

For the compound `CC(C)N(CCCNC(=O)Nc1ccc(C(C)(C)C)cc1)C[C@H]1O[C@@H](n2cc(Br)c3c(N)ncnc32)[C@H](O)[C@@H]1O`, the inhibition entry in [1], in [3], in [12] and in assay [14] was “inactive” each time. Moreover, the inhibition (as a rule, the change of the read-out against control, counted positive when it falls) in assay [2] was -5%; in [5], 17%; in [7] it was -1%; in assay [8] it was -3%; in [9] it was -10%; in [13], 8%. Also, the values for the inhibition in assay [15] and in assay [16] were 5% and -4%, respectively. Moreover, the result in assay [4] was inactive. Further, in [6], the IC50 (as a rule, the concentration needed to halve the response being measured) was 8.8 nM. Also, the Kd – broadly, the free concentration of one partner at which half of the binding sites on the other are occupied at equilibrium, for simple one-to-one binding – in assay [10] amounted to 0.0561 nM; in assay [11], 0.06 nM.

Values taken from ChEMBL document CHEMBL5653612, “Catalytic site remodelling of the DOT1L methyltransferase by selective inhibitors” (Nat Commun, 2012).
